Drawing on ChEMBL document CHEMBL4368867 (Medchemcomm, 2018), this text covers IC50 and Ratio IC50 for 13 compounds.

Structures are written as SMILES.

One assay has as its target Carbonic anhydrase 9 (Homo sapiens, UniProt Q16790). Nature of the assay: Inhibition of human carbonic anhydrase-9 incubated for 15 mins prior to testing by stopped-flow CO2 hydration assay.
The next assay addresses Carbonic anhydrase 1 (Homo sapiens, UniProt P00915). Description: Inhibition of human erythrocyte carbonic anhydrase-1 incubated for 15 mins prior to testing by stopped-flow CO2 hydration assay.
Another assay addresses Carbonic anhydrase 2 (Homo sapiens, UniProt P00918). Nature of the assay: Inhibition of recombinant human carbonic anhydrase-2 expressed in Escherichia coli incubated for 15 mins prior to testing by stopped-flow CO2 hydration assay.
For assay [1], the species on record is Homo sapiens. Description: Selectivity ratio of IC50 for human erythrocyte carbonic anhydrase-1 to IC50 for human carbonic anhydrase-9. The essentials:
(§1)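 Ratio of the CA I or CA II IC50 to the CA IX IC50. hCA IX was purified recombinant protein; CA I and CA II were commercial. Enzyme levels were 50 ng µL−1 for CA I, 1 ng µL−1 for CA II and 3 ng µL−1 for CA IX. Inhibitor in DMSO was preincubated with enzyme for 15 min. Activity was read as stopped-flow CO2 hydration or initial 4-nitrophenyl acetate hydrolysis rates. Triplicates per concentration, mean reported.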

The species entered for assay [2] is Homo sapiens. Description: Selectivity ratio of IC50 for recombinant human carbonic anhydrase-2 expressed in Escherichia coli to IC50 for human carbonic anhydrase-9. The essentials: as §1

Chain of Carbonic anhydrase 1 (P00915 whole entry): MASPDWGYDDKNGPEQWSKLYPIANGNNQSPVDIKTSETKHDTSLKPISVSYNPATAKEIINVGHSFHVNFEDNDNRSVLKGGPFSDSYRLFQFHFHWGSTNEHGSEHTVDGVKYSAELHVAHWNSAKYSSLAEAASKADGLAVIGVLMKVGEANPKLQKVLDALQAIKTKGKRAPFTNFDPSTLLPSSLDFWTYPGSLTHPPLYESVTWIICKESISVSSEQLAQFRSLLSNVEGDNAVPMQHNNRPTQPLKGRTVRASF

For orientation: IC50 means the point on the concentration scale where inhibition reaches its midpoint. On to `COc1ccccc1C(=O)NC(=S)Nc1cccc(S(N)(=O)=O)c1`, for which the IC50 at Carbonic anhydrase 9 was 54.3 nM; on Carbonic anhydrase 1, 44.4 nM; on Carbonic anhydrase 2, 20.7 nM. Besides, the values for the Ratio IC50 in the assay listed under Homo sapiens [1] and in the assay listed under Homo sapiens [2] were 0.82 and 0.38, respectively.
With `NS(=O)(=O)c1ccc(NC(=S)NC(=O)c2ccc(Cl)cc2)cc1`, the IC50 against Carbonic anhydrase 9 was 4.14 nM; at Carbonic anhydrase 1, 423 nM; at Carbonic anhydrase 2 it was 12.9 nM. Besides, the Ratio IC50 amounted to 102 in the assay listed under Homo sapiens [1] and 3.13 in the assay listed under Homo sapiens [2].
For `NS(=O)(=O)c1ccc(NC(=S)NC(=O)c2ccccc2Cl)cc1`, in that order: 3.42 nM, 661 nM, 22.9 nM, 193 and 6.68.
For `NS(=O)(=O)c1ccc(NC(=S)NC(=O)c2ccc([N+](=O)[O-])cc2)cc1` the same measures were 0.48 nM, 504 nM, 749 nM, 1050 and 1560.
For `COc1ccc(C(=O)NC(=S)Nc2ccc(S(N)(=O)=O)cc2)cc1`, in that order: 0.47 nM, 694 nM, 25.6 nM, 1480 and 54.4.
For the compound `NS(=O)(=O)c1cccc(NC(=S)NC(=O)c2ccc(Cl)cc2)c1`, the IC50 against Carbonic anhydrase 9 was 42.2 nM; against Carbonic anhydrase 1 it was 1540 nM; on Carbonic anhydrase 2, 240 nM. For the same compound, the results for the Ratio IC50 in the assay listed under Homo sapiens [1] and in the assay listed under Homo sapiens [2] were 36.5 and 5.67, respectively.
In the case of `COc1ccccc1C(=O)NC(=S)Nc1ccc(S(N)(=O)=O)cc1`, the concentration for half-maximal inhibition (IC50) at Carbonic anhydrase 9 is 0.3 nM; at Carbonic anhydrase 1, 267 nM; on Carbonic anhydrase 2, 2.09 nM. Besides, the figures for the Ratio IC50 in the assay listed under Homo sapiens [1] and in the assay filed under Homo sapiens [2] were 889 and 6.97, respectively.
As for `NS(=O)(=O)c1cccc(NC(=S)NC(=O)c2ccccc2)c1`, the IC50 against Carbonic anhydrase 9 was determined as 25.7 nM; against Carbonic anhydrase 1 it was 867 nM; at Carbonic anhydrase 2, 167 nM. In addition, the Ratio IC50 in the assay listed under Homo sapiens [1] came out at 33.7; in the assay filed under Homo sapiens [2], 6.47.
On to `NS(=O)(=O)c1cccc(NC(=S)NC(=O)c2ccc([N+](=O)[O-])cc2)c1`, for which the IC50 was more than 104 nM on Carbonic anhydrase 9, 60.5 nM at Carbonic anhydrase 1 and 142 nM on Carbonic anhydrase 2.
For the compound `NS(=O)(=O)c1cccc(NC(=S)NC(=O)c2ccc(Cl)cc2Cl)c1`, the 50% inhibitory concentration (IC50) came to 4.42 nM on Carbonic anhydrase 9, 1340 nM at Carbonic anhydrase 1 and 950 nM at Carbonic anhydrase 2. In addition, the results for the Ratio IC50 in the assay listed under Homo sapiens [1] and in the assay listed under Homo sapiens [2] were 304 and 215, respectively.
For `COc1ccc(C(=O)NC(=S)Nc2cccc(S(N)(=O)=O)c2)cc1` the same measures were 25.5 nM, 665 nM, 908 nM, 26.1 and 35.6.
For the compound `NS(=O)(=O)c1ccc(NC(=S)NC(=O)c2ccc(Cl)cc2Cl)cc1`, the 50% inhibitory concentration (IC50) stood at 0.12 nM against Carbonic anhydrase 9, 632 nM at Carbonic anhydrase 1 and 11.8 nM at Carbonic anhydrase 2. The Ratio IC50 in the assay listed under Homo sapiens [1] came out at 5270; in the assay listed under Homo sapiens [2] it was 98.5.
Consider `NS(=O)(=O)c1cccc(NC(=S)NC(=O)c2ccccc2Cl)c1`, for which the IC50 against Carbonic anhydrase 9 worked out at 19 nM; at Carbonic anhydrase 1, 773 nM; on Carbonic anhydrase 2, 277 nM. Besides, the values for the Ratio IC50 in the assay filed under Homo sapiens [1] and in the assay listed under Homo sapiens [2] were 40.7 and 14.6, respectively.
